Test results reported in ChEMBL document CHEMBL1821634, “Design and synthesis of (+)-discodermolide-paclitaxel hybrids leading to enhanced biological activity” (J Med Chem, 2011).
Activity calls are given as the source filed them. The rule behind the calls is not given here.

Legend:
A549 = experiment: Antiproliferative activity against human A549 cells after 72 hrs by SRB method; type: functional, cell-based; details: A549, 72 h
In short: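 Cells kept in RPMI with 10% FBS; 800 A549 cells seeded per well, drugs added at increasing concentrations 18 h after plating. Incubated 72 h at 37 °C, then fixed and stained with SRB. IC50 taken as concentration inhibiting growth by 50%.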

MCF7 = experiment: Antiproliferative activity against human MCF7 cells after 96 hrs by SRB method; type: functional, cell-based; details: MCF7, 96 h
In short: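 MCF-7 cells grown in RPMI plus 10% fetal bovine serum, seeded at 2000 per well. Increasing drug concentrations added 18 h post-plating. Incubation for 96 h at 37 °C, with the later fixation allowing for growth rate, then SRB staining. IC50 is the concentration giving 50% growth inhibition.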

Bos taurus = species on record: Bos taurus; experiment: Induction of bovine brain tubulin polymerization at 3 uM after 30 mins by SDS-PAGE
In short: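 Tubulin (2.5 μM) in 0.1 M MES, 1 mM EGTA, 1 mM MgCl₂ with 2 mM GTP, incubated with drug at 3 μM for 30 min at 37 °C. Polymer pelleted at 120000g, 37 °C, 1 h. Pellet dissolved in SDS sample buffer and analysed by SDS-PAGE.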

SMILES	IC50 (A549) [nM]	IC50 (MCF7) [nM]	Activity (Bos taurus)
C=C/C=C\[C@H](C)[C@H](OC(N)=O)[C@@H](C)[C@H](O)[C@@H](C)C/C(C)=C\[C@H](C)[C@@H](O)[C@@H](C)/C=C\[C@@H](O)C[C@@H]1OC(=O)[C@H](C)[C@@H](O)[C@H]1C [DISERMOLIDE]	9.34	7.98	Active
CC(=O)O[C@H]1C(=O)[C@@]2(C)[C@H]([C@H](OC(=O)c3ccccc3)[C@]3(O)C[C@H](OC(=O)[C@H](O)[C@@H](NC(=O)c4ccccc4)c4ccccc4)C(C)=C1C3(C)C)[C@]1(OC(C)=O)CO[C@@H]1C[C@@H]2O [PACLITAXEL]	3.14	0.91	–
C=C/C=C\[C@H](C)[C@H](OC(=O)NCCCCNC(=O)c1ccc(N=[N+]=[N-])cc1)[C@@H](C)[C@H](O)[C@@H](C)C/C(C)=C\[C@H](C)[C@@H](O)[C@@H](C)/C=C\[C@@H](O)C[C@@H]1OC(=O)[C@H](C)[C@@H](O)[C@H]1C	3.76	2.71	Active
C=C/C=C\[C@H](C)[C@H](OC(=O)NCCCNC(=O)c1ccc(N=[N+]=[N-])cc1)[C@@H](C)[C@H](O)[C@@H](C)C/C(C)=C\[C@H](C)[C@@H](O)[C@@H](C)/C=C\[C@@H](O)C[C@@H]1OC(=O)[C@H](C)[C@@H](O)[C@H]1C	1.21	1.9	Active
C=C/C=C\[C@H](C)[C@H](OC(=O)NCCCNC(=O)c1ccc(C2(C(F)(F)F)N=N2)cc1)[C@@H](C)[C@H](O)[C@@H](C)C/C(C)=C\[C@H](C)[C@@H](O)[C@@H](C)/C=C\[C@@H](O)C[C@@H]1OC(=O)[C@H](C)[C@@H](O)[C@H]1C	2.64	1.92	Active
C=C/C=C\[C@H](C)[C@H](OC(=O)NCCCNC(=O)c1cccc(N=[N+]=[N-])c1)[C@@H](C)[C@H](O)[C@@H](C)C/C(C)=C\[C@H](C)[C@@H](O)[C@@H](C)/C=C\[C@@H](O)C[C@@H]1OC(=O)[C@H](C)[C@@H](O)[C@H]1C	1.05	1.66	Active
C=C/C=C\[C@H](C)[C@H](OC(=O)NCCNC(=O)c1ccc(N=[N+]=[N-])cc1)[C@@H](C)[C@H](O)[C@@H](C)C/C(C)=C\[C@H](C)[C@@H](O)[C@@H](C)/C=C\[C@@H](O)C[C@@H]1OC(=O)[C@H](C)[C@@H](O)[C@H]1C	5.61	3.64	Active
